Assay results published in article PMC4521672 (OncoTargets and therapy, 2015).
Where “and” joins values, the source holds several entries; their conditions need not be identical. Equal entries are not always repeated.

Key:
GSTA1 (GST-α) = molecular target: T1, GSTA1 (GST-α) (Homo sapiens, UniProt P08263); assay: GST activity assay; type: biochemical; details: read-out: IC50 for inhibition of formation of the CDNB-GSH conjugate in the presence of GST-α; GSTA1 5 μg/mL, pH 6.8, absorption at 355 nm
T1 sequence (P08263 1-222): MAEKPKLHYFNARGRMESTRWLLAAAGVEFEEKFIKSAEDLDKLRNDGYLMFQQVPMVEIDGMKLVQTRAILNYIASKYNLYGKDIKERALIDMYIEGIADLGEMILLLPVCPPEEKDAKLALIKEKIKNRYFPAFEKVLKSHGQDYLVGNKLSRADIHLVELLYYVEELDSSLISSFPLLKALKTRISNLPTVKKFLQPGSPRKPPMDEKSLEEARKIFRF
How it was run: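 Recombinant human GSTA1 at 5 μg/mL in 0.1 M sodium phosphate, pH 6.8. GSH and CDNB were added from 2.5 mM and 7.5 mM stocks. Test compound was made as a 10 mM ethanol stock, then serially diluted to 10^-2–100 μM to compete with CDNB for conjugation to GSH. After 1–5 min, absorbance read at 355 nm, minus non-enzymatic conjugation. Triplicate runs; IC50 taken from dose–response curves.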

GSTP1 (GST-π) = GSTP1 (GST-π) (Homo sapiens, UniProt P09211); assay: GST activity assay; type: biochemical; details: read-out: IC50 for inhibition of formation of the CDNB-GSH conjugate in the presence of GST-π; GSTP1 5 μg/mL, pH 6.8, absorption at 355 nm
C6 glioma tumor = assay: In vivo PET imaging of C6 glioma-bearing rat; design: species or system Sprague–Dawley rats; details: dynamic PET 0-60 minutes post-injection, intravenous
How it was run: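 Male Sprague–Dawley rats (8 weeks) stereotactically inoculated in the right hemisphere with 1.0×10^5 C6 cells. Tumours grew 2 weeks to 3–5 mm, with loci confirmed by MRI. Rats were anaesthetised with isoflurane in 200 mL/min oxygen and fitted with venous and arterial catheters. Imaged on a microPET R4 scanner; one tumour-bearing and one healthy rat were scanned.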

IC50 (GSTA1 (GST-α)) [µM]	IC50 (GSTP1 (GST-π))	SMILES	Accumulation in C6 glioma tumor loci (PET) (C6 glioma tumor)
17.5	6.02 µM and 6 µM	C=C(CC)C(=O)c1ccc(OCC(=O)NCCCCF)c(Cl)c1Cl [FBuEA, fluorobutyl ethacrynic amide]	
		Cc1cn([C@H]2C[C@H]([18F])[C@@H](CO)O2)c(=O)[nH]c1=O [[^18F]FLT, 3′-deoxy-3′-[^18F] fluorothymidine]	tumor sites were targeted
